Data as given in ChEMBL document CHEMBL4261642, “Design, synthesis, and ex vivo evaluation of a selective inhibitor for retinaldehyde dehydrogenase enzymes” (Bioorg Med Chem, 2018).
pIC50: −log10 of the molar value.

Tests used:
[1] = target: T1, Retinal dehydrogenase 2 (Gallus gallus, UniProt O93344); test: Inhibition of RALDH2 in choroidal cytosol fraction from 4 day recovering chick assessed as inhibition of ATRA synthesis pre-incubated for 20 mins followed by […] addition and measured after 30 mins by HPLC analysis
T1 sequence (O93344 whole entry): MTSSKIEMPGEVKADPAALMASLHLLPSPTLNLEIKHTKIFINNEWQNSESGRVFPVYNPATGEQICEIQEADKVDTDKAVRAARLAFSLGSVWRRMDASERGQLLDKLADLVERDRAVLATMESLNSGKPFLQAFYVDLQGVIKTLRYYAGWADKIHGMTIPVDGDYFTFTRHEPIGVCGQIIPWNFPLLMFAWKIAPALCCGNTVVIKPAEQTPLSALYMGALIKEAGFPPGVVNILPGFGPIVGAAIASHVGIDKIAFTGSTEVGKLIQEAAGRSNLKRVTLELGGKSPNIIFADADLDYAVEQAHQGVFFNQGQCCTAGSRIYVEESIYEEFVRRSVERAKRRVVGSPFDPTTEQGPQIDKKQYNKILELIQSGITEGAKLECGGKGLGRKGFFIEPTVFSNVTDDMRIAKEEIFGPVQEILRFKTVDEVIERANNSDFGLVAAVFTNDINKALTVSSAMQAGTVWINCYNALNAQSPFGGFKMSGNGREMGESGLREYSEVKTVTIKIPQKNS

[2] = target: T2, Retinal dehydrogenase 2 (Homo sapiens) (UniProt O94788); test: Inhibition of RALDH2 (unknown origin) […] assessed as time dependence ratio (kinact/KI)
T2 sequence (whole entry): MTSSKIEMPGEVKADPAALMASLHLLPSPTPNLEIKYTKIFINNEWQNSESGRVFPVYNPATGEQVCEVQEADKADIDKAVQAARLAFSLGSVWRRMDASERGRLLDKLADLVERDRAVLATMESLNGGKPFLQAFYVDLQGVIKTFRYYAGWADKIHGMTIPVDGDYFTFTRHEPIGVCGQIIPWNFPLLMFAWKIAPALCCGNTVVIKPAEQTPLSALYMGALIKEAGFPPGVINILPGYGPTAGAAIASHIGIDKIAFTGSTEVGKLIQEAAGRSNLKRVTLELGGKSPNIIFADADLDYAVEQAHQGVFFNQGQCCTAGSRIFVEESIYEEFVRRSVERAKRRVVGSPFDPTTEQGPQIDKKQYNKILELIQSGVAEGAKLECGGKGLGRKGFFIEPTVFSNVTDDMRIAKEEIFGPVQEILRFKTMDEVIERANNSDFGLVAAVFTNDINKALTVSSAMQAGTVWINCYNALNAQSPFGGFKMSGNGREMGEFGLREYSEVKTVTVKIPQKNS

[3] = target: T3, Retinal dehydrogenase 2 (Gallus gallus) (UniProt O93344); test: (§1) Inhibition of N-terminal His6-tagged recombinant chick RALDH2 expressed in Escherichia coli BL21(DE3) cells at 250 nM using RAL as substrate assessed as remaining activity preincubated for 40 mins followed by all-trans-retinaldehyde and substrate addition measured after 30 mins in presence of NAD+ by fluorescence assay
T3 sequence (whole entry): T1 sequence (O93344 whole entry)
Summary of the method: (§2)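 Chick RALDH2 (91 nM) pre-incubated with 250 nM inhibitor for 0–80 min at 37°C, alone or with 250 μM retinaldehyde or 250 μM NAD+. Reaction then started with the missing substrate and/or cofactor (250 μM retinaldehyde, 4 mM NAD), 30 min at 37°C. Fluorimetric NADH; % activity remaining. Triplicates.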

[4] = target: T4, Aldehyde dehydrogenase, mitochondrial (Homo sapiens, UniProt P05091); test: Inhibition of N-terminal His6-tagged recombinant human mitochondrial ALDH2 using propionaldehyde as substrate preincubated for 20 mins to 1 hr followed by substrate addition and measured for 5 mins in presence of NADH by spectrophotometric assay
T4 sequence (P05091 whole entry): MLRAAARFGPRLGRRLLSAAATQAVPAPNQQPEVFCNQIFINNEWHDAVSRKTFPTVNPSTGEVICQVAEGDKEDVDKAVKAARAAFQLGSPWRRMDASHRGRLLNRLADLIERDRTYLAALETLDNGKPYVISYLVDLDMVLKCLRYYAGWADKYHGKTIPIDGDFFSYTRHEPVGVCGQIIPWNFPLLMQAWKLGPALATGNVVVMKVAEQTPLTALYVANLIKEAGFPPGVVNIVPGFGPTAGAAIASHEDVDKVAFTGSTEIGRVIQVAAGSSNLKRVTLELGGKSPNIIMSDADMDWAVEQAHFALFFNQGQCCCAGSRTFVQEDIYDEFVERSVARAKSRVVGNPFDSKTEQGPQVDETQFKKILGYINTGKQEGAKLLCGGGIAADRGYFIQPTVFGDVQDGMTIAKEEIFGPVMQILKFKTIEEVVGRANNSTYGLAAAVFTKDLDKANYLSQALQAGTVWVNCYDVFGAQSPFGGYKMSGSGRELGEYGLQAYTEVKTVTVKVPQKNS

[5] = target: T1, Retinal dehydrogenase 2; test: Inhibition of N-terminal His6-tagged recombinant chick RALDH2 expressed in Escherichia coli BL21(DE3) cells using RAL as substrate preincubated for 20 mins followed by substrate addition and measured after 30 mins in presence of NADH by fluorescence assay
Summary of the method: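 Purified His-tagged recombinant enzyme in dialysis buffer with 2 mM DTT. Amounts were chick RALDH1 2 μg (0.358 μM), chick RALDH2 0.5 μg (0.091 μM), chick RALDH3 2 μg (0.355 μM) and human RALDH2 1 μg (0.176 μM). Enzyme pre-incubated 20 min at 37°C with 0–10 μM inhibitor in DMSO. Reaction started with final 4 mM NAD+ in pyrophosphate pH 8.2 buffer plus 250 μM retinaldehyde, 30 min at 37°C. NADH read fluorimetrically (Ex/Em 540/590) against a standard curve. Triplicates, 3–5 experiments.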

[6] = organism: Gallus gallus; test: Inhibition of N-terminal His6-tagged recombinant chick RALDH3 expressed in Escherichia coli BL21(DE3) cells at 100 nM using RAL as substrate assessed as Km preincubated for 20 mins followed by substrate addition and measured after 30 mins in presence of NADH by fluorescence assay (reference value: 84.45 +/- 30.99 microM)
[7] = target: T3, Retinal dehydrogenase 2 (Gallus gallus); test: Inhibition of N-terminal His6-tagged recombinant chick RALDH2 expressed in Escherichia coli BL21(DE3) cells at 50 nM using RAL as substrate assessed as remaining activity preincubated for 20 mins followed by compound washout by ultrafiltration and subsequent addition of substrate and measured after 30 mins in presence of NADH by fluorescence assay (reference value: 100.0 +/- 11.57%)
Summary of the method: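 Chick RALDH2 (91 nM) pre-incubated 20 min with 0–50 nM inhibitor. Unbound inhibitor removed by ultrafiltration before adding 250 μM retinaldehyde and 4 mM NAD+, 30 min at 37°C. NADH measured fluorimetrically. Activity expressed as % of vehicle. Triplicates; one-way ANOVA with Bonferroni test.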

[8] = target: T3, Retinal dehydrogenase 2 (Gallus gallus); test: as §1, with “80” for “40”; summary of the method: as §2
[9] = target: T3, Retinal dehydrogenase 2 (Gallus gallus); test: as §1, with “5” for “40”; summary of the method: as §2

pIC50 [1]: 7.27
kinact/KI [2]: 1550 to 233000 M⁻¹ s⁻¹
Activity [3]: 16.3%
IC50 [4]: Not Active
pIC50 [5]: 7.26
Activity [7]: 23%
Activity [8]: 16.5%
Activity [9]: 39.2%
Structure (SMILES): CC1=C(/C=C/C(C)=C/C=C/C(C)=C/C(=O)C(Cl)Cl)C(C)(C)CCC1
Km [6]: 52.7 µM
